Data on eight molecules can be found in ChEMBL document CHEMBL1212828, “Synthesis and biological evaluation of novel pyrazole compounds” (Bioorg Med Chem, 2010).

Calls of active or inactive are those of the source. No cut-off for these calls is given here.

Series [1] deals with THP-1. Put plainly: Neuroprotective activity against LPS and IFN-gamma-stimulated neurotoxin production in human THP1 cell assessed as inhibition of THP1 cell secretion-induced toxicity to human SH-SY5Y cells after 72 hrs by MTT assay. In kind it is functional, cell-based. The following applies: THP-1, 72 h. Put shortly: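 THP-1 cells pretreated 15 min with compound, then stimulated with LPS (0.5 µg/mL) plus IFN-γ (150 U/mL) for 24 h. Cell-free supernatant transferred to SH-SY5Y cells plated 24 h earlier (2 × 10^5 cells/mL). After 72 h, SH-SY5Y viability read by MTT (0.5 mg/mL, 1 h, 37 °C, OD570) or by LDH release (OD490, relative to Triton X-100 lysis). IC50 estimated.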

Series [2] relates to THP-1. Put plainly: Cytotoxicity against human THP1 cells assessed as reduction in cell viability. In kind it is cell-based. Put shortly:
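THP-1 cells in DMEM-F12 with 5% FBS, 24-well plates, pretreated 15 min with compound or DMSO vehicle, then stimulated with LPS 0.5 µg/mL plus IFN-γ 150 U/mL for 24 h. Death read as supernatant LDH (iodonitrotetrazolium formazan, 490 nm, fraction of Triton X-100 lysate); survival by MTT; MCP-1 by ELISA. Concentration effects by randomized block ANOVA; 8–11 independent experiments.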

Series [3] concerns THP-1. Put plainly: Antiinflammatory activity in human THP1 cells assessed as reduction in LPS and IFN-gamma-induced MCP level after 24 hrs. In kind it is functional, cell-based. The following applies: Homo sapiens, THP-1, 24 h; read-out: IC50. Put shortly:
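THP-1 cells (5 × 10^5 cells/mL, DMEM-F12 with 5% FBS) pretreated 15 min with compound or DMSO vehicle, then stimulated with 0.5 µg/mL LPS plus 150 U/mL IFN-γ. After 24 h, MCP-1 in cell-free medium measured by ELISA. IC50 estimated from concentration–response; randomized block ANOVA.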

In series [4] the target is T1, Prostaglandin G/H synthase 1 (Ovis aries) (UniProt P05979).
T1 sequence (whole entry): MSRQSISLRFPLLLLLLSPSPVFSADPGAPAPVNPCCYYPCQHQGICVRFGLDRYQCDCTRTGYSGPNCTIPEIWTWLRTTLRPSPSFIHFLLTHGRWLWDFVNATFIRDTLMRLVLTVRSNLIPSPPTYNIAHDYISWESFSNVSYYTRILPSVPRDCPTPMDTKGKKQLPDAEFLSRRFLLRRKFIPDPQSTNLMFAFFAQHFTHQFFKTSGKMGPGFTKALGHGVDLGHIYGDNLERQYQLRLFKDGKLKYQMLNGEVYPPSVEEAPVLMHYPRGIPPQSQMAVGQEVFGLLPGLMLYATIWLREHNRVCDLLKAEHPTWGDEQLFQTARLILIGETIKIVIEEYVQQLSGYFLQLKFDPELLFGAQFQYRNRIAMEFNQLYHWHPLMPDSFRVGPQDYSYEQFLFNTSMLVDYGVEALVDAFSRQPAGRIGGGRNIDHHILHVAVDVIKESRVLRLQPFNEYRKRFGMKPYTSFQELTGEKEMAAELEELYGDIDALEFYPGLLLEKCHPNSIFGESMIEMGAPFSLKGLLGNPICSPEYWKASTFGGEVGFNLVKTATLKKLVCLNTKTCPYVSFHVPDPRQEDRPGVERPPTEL
In words: Inhibition of ovine COX1 at 100 uM. Put shortly:
(§1)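 Screening kit with ovine COX-1 and human recombinant COX-2, run per manufacturer's protocol; percent inhibition of prostaglandin production measured for each isoform.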

The next series relates to SH-SY5Y. Put plainly: Neuroprotective activity in human SH-SY5Y cells. In kind it is functional, cell-based. The essentials:
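SH-SY5Y cells seeded at 2 × 10^5/mL in DMEM-F12 with 5% FBS; after 24 h medium replaced by supernatant of THP-1 cells stimulated 24 h with LPS + IFN-γ, or by medium containing 250 µM H2O2, with compound added at transfer. Cell death measured by LDH assay 72 h later; five independent experiments; randomized block ANOVA.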

Another series deals with SH-SY5Y (Homo sapiens). Put plainly: Neuroprotective activity against LPS and IFN-gamma-induced human THP1 cell supernatant-induced death of human SH-SY5Y cells after 72 hrs by MTT assay. The conditions noted are these: THP-1.
The target of series [5] is T2, Prostaglandin G/H synthase 2 (Homo sapiens) (UniProt P35354).
T2 sequence (whole entry): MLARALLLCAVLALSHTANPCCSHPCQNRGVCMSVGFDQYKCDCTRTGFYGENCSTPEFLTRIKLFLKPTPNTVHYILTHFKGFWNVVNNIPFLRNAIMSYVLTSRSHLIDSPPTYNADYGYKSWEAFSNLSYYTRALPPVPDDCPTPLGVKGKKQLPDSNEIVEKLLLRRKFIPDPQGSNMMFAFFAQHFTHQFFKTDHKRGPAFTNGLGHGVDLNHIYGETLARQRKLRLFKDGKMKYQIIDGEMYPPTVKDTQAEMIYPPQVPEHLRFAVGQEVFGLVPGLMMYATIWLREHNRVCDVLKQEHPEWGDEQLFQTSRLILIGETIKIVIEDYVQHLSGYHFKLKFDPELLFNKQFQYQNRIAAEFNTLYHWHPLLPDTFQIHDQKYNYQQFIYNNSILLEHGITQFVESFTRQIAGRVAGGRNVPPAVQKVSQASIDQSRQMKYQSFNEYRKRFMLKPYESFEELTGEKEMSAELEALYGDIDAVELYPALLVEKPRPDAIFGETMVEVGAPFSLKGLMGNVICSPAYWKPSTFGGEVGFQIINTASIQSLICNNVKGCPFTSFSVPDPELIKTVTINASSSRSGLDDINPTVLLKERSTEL
In words: Inhibition of human COX2 at 100 uM. Put shortly:
as §1

Series [6] relates to Rattus norvegicus. In words: Toxicity in Wistar albino rat assessed as ulcerogenic activity at 300 mg/kg, po qd for 3 days. In kind it is organism-based. More on the design: dose 300 mg/kg, route oral. The conditions noted are these: in vivo, 72 h. The essentials: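 Rats in groups of five, fasted 12 h with water ad libitum; oral dosing in two equal portions at 0 and 12 h for three days, 300 mg/kg per day; control given 1% gum acacia. Killed 6 h after last dose; stomach opened along greater curvature, saline-washed, inspected under 3× lens for hyperemia, hemorrhage, erosion or ulcer.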

In series [7] the test system is Rattus norvegicus. In words: Antiinflammatory activity in po dosed Wistar albino rat assessed as inhibition of formalin-induced paw edema after 3 hrs relative to control. In kind it is functional.
Series [8] relates to Rattus norvegicus. In words: Antiinflammatory activity in Wistar albino rat assessed as inhibition of formalin-induced paw edema at 20 mg/kg, po administered 1 hr prior to formalin challenge measured after 1 hr relative to control. In kind it is functional. The essentials: (§2)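 Male Wistar rats, 180–200 g, groups of five; single oral dose 1 h before 2% formalin (0.1 mL) into subplantar left hind paw under light ether anaesthesia. Paw volume read by water plethysmometer at baseline and 1, 2, 3, 4 h; % inhibition = control (Vt−Vo) minus treated (Vt−Vo), over control, ×100. Means ± SEM; ANOVA with Student–Newman–Keuls.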

In series [9] the test system is Rattus norvegicus. Put plainly: Antiinflammatory activity in Wistar albino rat assessed as inhibition of formalin-induced paw edema at 20 mg/kg, po administered 1 hr prior to formalin challenge measured after 4 hrs relative to control. In kind it is functional. Put shortly: as §2
Series [10] has as its system Rattus norvegicus. In words: Antiinflammatory activity in Wistar albino rat assessed as inhibition of turpentine oil-induced granuloma at 20 mg/kg, po qd for 7 days post turpentine oil challenge measured on day 8. In kind it is functional. Put shortly: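 In ether-anaesthetized male Wistar rats (five per group) a dorsal subcutaneous pouch is formed with 2 mL air, then 0.5 mL turpentine oil is injected. Oral dosing at 20 mg/kg starts 1 h before turpentine and continues 7 days. On day 8 the exudate is drawn by syringe and its volume recorded; % inhibition = (Vcontrol − Vtreated)/Vcontrol × 100.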

Series [11] deals with Rattus norvegicus. Put plainly: Antiinflammatory activity in Wistar albino rat assessed as inhibition of formalin-induced paw edema at 20 mg/kg, po administered 1 hr prior to formalin challenge measured after 3 hrs relative to control. In kind it is functional. The essentials: as §2
The subject of series [12] is Rattus norvegicus. In words: Antiinflammatory activity in Wistar albino rat assessed as inhibition of formalin-induced paw edema at 20 mg/kg, po administered 1 hr prior to formalin challenge measured after 2 hrs relative to control. In kind it is functional. The essentials:
as §2

Series [13] relates to Rattus norvegicus. In words: Antiinflammatory activity in Wistar albino rat sub-acute inflammatory model assessed as inhibition of formalin-induced paw edema at 20 mg/kg, po administered 1 hr prior to formalin challenge measured on day 8 relative to control. In kind it is functional. Put shortly: (§3)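 Male Wistar rats, 180–200 g, five per group, dosed orally 20 mg/kg daily for 7 consecutive days. Formalin (2%, 0.1 mL) injected subplantar into left hind paw under light ether 1 h after dosing, repeated on day 3. Paw volume measured plethysmographically on days 1 and 8; inhibition expressed relative to untreated controls.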

The test system of series [14] is Rattus norvegicus. In words: Antiinflammatory activity in Wistar albino rat sub-acute inflammatory model assessed as inhibition of formalin-induced paw edema at 20 mg/kg, po administered 1 hr prior to formalin challenge measured on day 1 relative to control. In kind it is functional. Put shortly: as §3
Series [15] in a line: Acute toxicity in Wistar albino rat after 24 hrs. The following applies: in vivo, read-out: ALD50. In kind it is organism-based. The essentials:
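Male Wistar albino rats (180–200 g), fasted 24 h, groups of five; compound given orally in graded doses of 0.1–3.0 g/kg. Mortality recorded at each dose after 24 h to estimate approximate acute lethal dose (ALD50).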

On to `N#Cc1cnn(-c2ccccc2)c1NC(=O)C(=O)NC1CCCCC1`, for which the figures for the IC50 in the series on THP-1 [1] and with THP-1 [3] were 250 µM and over 500 µM, respectively. For the same molecule, the EC50 in the series with THP-1 [2] was 80 µM.
Turning to `COC(=O)c1nc2c(cnn2-c2ccccc2)c(=O)[nH]1`, the figures for the inhibition in [4] and in [5] were 16.4% and 14.2%, respectively. Also, the concentration for half-maximal inhibition (IC50) in the series on THP-1 [1] was determined as 20 µM; in the series with THP-1 [3] it was 100 µM. In addition, in the series on SH-SY5Y, the outcome was inactive. In addition, the EC50 in the series with THP-1 [2] worked out at 40 µM. Moreover, the result in the series with SH-SY5Y (Homo sapiens) was Active.
In the case of `COc1ccc2c(c1)c(CC(=O)O)c(C)n2C(=O)c1ccc(Cl)cc1` [INDOMETHACIN], the Activity with Rattus norvegicus [6] was found to be 100%.
`Cc1ccc(-c2cc(C(F)(F)F)nn2-c2ccc(S(N)(=O)=O)cc2)cc1` [CELECOXIB]: the IC50 worked out at 5 µM in the series on THP-1 [1] and 70 µM in the series with THP-1 [3]. Further, in the series on Rattus norvegicus [7], the ED50 amounted to 15.7 mg/kg. The inhibition in vivo at 20 mg/kg in the series on Rattus norvegicus [8] is 38%; with Rattus norvegicus [9], 47%; with Rattus norvegicus [10] it was 46%; with Rattus norvegicus [11] it was 56%; in the series on Rattus norvegicus [12], 41%; with Rattus norvegicus [13], 41%. The inhibition in vivo at 20 mg/kg with Rattus norvegicus [14] is 37%. The Activity in the series with Rattus norvegicus [6] is 0%.
Regarding `C[C@@H](NC(=O)C(=O)Nc1c(C#N)cnn1-c1ccccc1)c1ccccc1`, in series [15], the LD50 at 24 h is over 300 mg/kg. Besides, the ED50 in the series with Rattus norvegicus [7] worked out at 18.9 mg/kg. Besides, the inhibition in vivo at 20 mg/kg with Rattus norvegicus [8] came to 56%; with Rattus norvegicus [9] it was 50%; in the series on Rattus norvegicus [10] it was 39%; with Rattus norvegicus [11], 44%; in the series on Rattus norvegicus [12] it was 36%; in the series with Rattus norvegicus [13] it was 33%. Also, in the series with Rattus norvegicus [14], the inhibition in vivo at 20 mg/kg is 39%. The Activity in the series with Rattus norvegicus [6] is reported as 0%.
As for `N#Cc1cnn(-c2ccccc2)c1NC(=O)C(=O)NCCCN1CCOCC1`, the IC50 was 100 µM with THP-1 [1] and over 500 µM with THP-1 [3]. The EC50 in the series on THP-1 [2] is over 500 µM.
For the molecule `C[C@H](NC(=O)C(=O)Nc1c(C#N)cnn1-c1ccccc1)c1ccccc1`, in [15], the LD50 at 24 h was over 300 mg/kg. Also, in the series with Rattus norvegicus [7], the median effective dose (ED50) was 22.4 mg/kg. Further, the inhibition in vivo at 20 mg/kg with Rattus norvegicus [8] was 37%; with Rattus norvegicus [9], 39%; in the series on Rattus norvegicus [10], 49%; with Rattus norvegicus [11], 38%; with Rattus norvegicus [12], 32%; in the series with Rattus norvegicus [13], 35%. In addition, in the series on Rattus norvegicus [14], the inhibition in vivo at 20 mg/kg was 41%. The Activity in the series on Rattus norvegicus [6] turned out to be 0%.
For `N#Cc1cnn(-c2ccccc2)c1NC(=O)C(=O)NCCc1ccccc1`, in the series with THP-1 [2], the EC50 was found to be 10 µM.
